In data set [1] the target is T1, Cathepsin S (Homo sapiens, UniProt P25774). Put plainly: Inhibition of human recombinant cathepsin S expressed in Escherichia coli BL21 (DE3) after 10 mins by fluorescence assay.
Target sequence in this assay (P25774 whole entry): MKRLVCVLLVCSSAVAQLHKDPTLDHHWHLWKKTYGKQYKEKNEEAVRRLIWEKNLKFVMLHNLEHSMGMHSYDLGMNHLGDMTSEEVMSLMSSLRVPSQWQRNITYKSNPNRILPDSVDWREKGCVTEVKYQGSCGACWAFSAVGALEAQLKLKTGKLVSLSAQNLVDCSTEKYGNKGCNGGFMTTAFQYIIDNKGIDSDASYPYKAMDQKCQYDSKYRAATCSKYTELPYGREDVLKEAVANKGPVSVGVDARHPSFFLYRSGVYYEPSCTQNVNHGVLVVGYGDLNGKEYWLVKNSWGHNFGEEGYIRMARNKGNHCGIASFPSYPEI
In data set [2] the test system is HUVEC. Nature of the data set: Antiangiogenic activity in VEGF-stimulated HUVEC assessed as capillary tube formation after 16 hrs by photographic analysis. In kind it is functional, Homo sapiens. An outline of the steps:
(§1)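 HUVEC plated on Matrigel-coated wells, treated with α-ketoamide in presence of VEGF (20 ng/mL); after 16 h incubation cultures photographed and capillary tubes (branch points) counted under microscope at 100× magnification. Tube formation expressed relative to DMSO control; mean ± SD from three separate experiments.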

The test system of data set [3] is HUVEC. Put plainly: Cytotoxicity against HUVEC by MTT assay. The conditions noted are these: Homo sapiens. In kind it is cell-based. An outline of the steps:
(§2)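 Overall cytotoxicity measured by MTT proliferation assay, compounds tested at concentrations up to 50 μM.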

Data set [4] relates to HUVEC. Nature of the data set: Antiangiogenic activity in VEGF-stimulated HUVEC assessed as inhibition of capillary tube formation after 16 hrs by photographic analysis. Further details: scale not given: the % may be the effect or the level left. In kind it is functional, Homo sapiens. An outline of the steps:
as §1

Data set [5] in a line: Cytotoxicity against HUVEC assessed as maximal tolerated dose by MTT assay. In kind it is cell-based. The settings on record: human, read-out: MTD. The gist of the method:
(§3)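 MTT proliferation read-out for overall cytotoxicity of the α-ketoamides. Compounds were tested at concentrations up to 50 μM. Both cell types express high levels of Cat S.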
(Formazan colour is commonly taken as a measure of viable cells.)

Data set [6] concerns HUVEC. Nature of the data set: Antiinvasive activity in VEGF-stimulated HUVEC assessed as cellular migration after 24 hrs by fluorescence assay relative to control. In kind it is functional, Homo sapiens. Further details: concentration or dose not given beside the values.
The nature of data set [7]: Antiinvasive activity in human CL1-5 cells assessed as cellular invasion after 24 hrs by fluorescence assay. In kind it is functional. An outline of the steps:
(§4)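 CL1-5 lung adenocarcinoma cells (2 × 10⁵ per well) treated with compound; control wells received DMSO (10 μL) in medium (2 mL). Cell traversal/invasion expressed as percent of DMSO control (set 100%); mean ± SD from hexaplicate experiments.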

A short description of data set [8]: Cytotoxicity against human CL1-5 cells by MTT assay. In kind it is cell-based. An outline of the steps: as §2
The nature of data set [9]: Antiinvasive activity in human CL1-5 cells assessed as cellular migration after 24 hrs by fluorescence assay relative to control. In kind it is functional. Also noted: concentration or dose not given beside the values.
Data set [10] in a line: Antiinvasive activity in human CL1-5 cells after 24 hrs by fluorescence assay. In kind it is functional. An outline of the steps: as §4
A short description of data set [11]: Cytotoxicity against human CL1-5 cells assessed as maximal tolerated dose by MTT assay. In kind it is cell-based. The conditions noted are these: read-out: MTD. An outline of the steps:
as §3

In data set [12] the target is T1, Cathepsin S. Put plainly: Inhibition of cathepsin S-mediated cleavage of fibronectin by cell-based ECM degradation assay.
Target sequence in this assay (P25774 115-331 limits assumed): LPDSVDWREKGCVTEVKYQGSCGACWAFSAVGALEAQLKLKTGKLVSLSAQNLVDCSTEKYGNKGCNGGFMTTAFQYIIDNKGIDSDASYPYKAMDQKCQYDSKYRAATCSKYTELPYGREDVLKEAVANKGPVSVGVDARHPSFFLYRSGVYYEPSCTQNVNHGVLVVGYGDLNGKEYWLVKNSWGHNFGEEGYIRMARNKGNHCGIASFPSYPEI
Data set [13] deals with Cathepsin B (Homo sapiens) (UniProt P07858). Put plainly: Inhibition of cathepsin B assessed as proteolytic activity at 40 nM by fluorimetric assay. Also noted: Activity: scale not given: the % may be the effect or the level left.
The target of data set [14] is Procathepsin L (Homo sapiens) (UniProt P07711). Nature of the data set: Inhibition of cathepsin L assessed as proteolytic activity at 40 nM by fluorimetric assay. Also noted: Activity: scale not given: the % may be the effect or the level left.
Data set [15] addresses T1, Cathepsin S. Nature of the data set: Competitive inhibition of human recombinant cathepsin S expressed in Escherichia coli BL21 (DE3) after 15 mins by Lineweaver-Burke plot analysis.
Target sequence in this assay (P25774 115-331 limits assumed): as above

pIC50: −log10 of the molar value. The source made the active and inactive calls. No cut-off for these calls is given here. Where only a bound is given, the exact number is not on record here.

Procathepsin L (Homo sapiens), sequence (P07711 114-333 limits assumed): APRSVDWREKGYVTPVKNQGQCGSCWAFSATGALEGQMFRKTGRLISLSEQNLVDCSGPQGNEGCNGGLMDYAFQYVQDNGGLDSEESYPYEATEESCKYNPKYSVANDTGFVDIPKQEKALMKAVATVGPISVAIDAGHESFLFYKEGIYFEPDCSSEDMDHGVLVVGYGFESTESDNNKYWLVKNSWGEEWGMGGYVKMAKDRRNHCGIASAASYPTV

What is called pIC50 is the IC50 on a negative log10 scale, so that one unit is a factor of ten. In the case of `CCOC(=O)CNC(=O)C(=O)[C@H](COCc1ccccc1)NC(=O)[C@H](CC(C)C)NC(=O)c1cccc2c1C(=O)c1ccccc1-2`, the negative-log IC50 (pIC50) in [1] is 8.06; in data set [3], 4.52; in data set [8], 4.64. Also, the Activity in data set [2] is recorded as 88%; in [4], 32%; in data set [6] it was 55%; in data set [7], 32%; in data set [9] it was 50%; in data set [10], 68%. For the same compound, the MNTC in data set [5] and in data set [11] was 10 µM in each case. Besides, the inhibition result in data set [12] was “Dose-dependent effect”.
For `CCOC(=O)CNC(=O)C(=O)C(COCc1ccccc1)NC(=O)[C@H](CC1CCCCC1)NC(=O)N1CCOCC1` (some centres not stated), the pIC50 in data set [1] is 8.36; in data set [3], less than 4.30; in [8] it was less than 4.30. Besides, the Activity in data set [6] was 87%; in data set [13] it was 102%; in [9] it was 51%; in data set [14], 3.2%. Also, in data set [15], the inhibition result was “Active”.
For `CCOC(=O)CNC(=O)C(=O)[C@H](COCc1ccccc1)NC(=O)[C@H](CC1CCCCC1)NC(=O)C(=O)c1cccs1`, the negative-log IC50 (pIC50) in [1] is 8.18; in data set [3], 4.44; in [8], less than 4.30. The Activity in [2] is reported as 64%; in [4], 36%; in [6] it was 57%; in data set [7] it was 18%; in [9], 56%; in data set [10] it was 82%. Further, the MNTC in [5] and in data set [11] was 10 µM throughout. Further, in data set [12], the inhibition result was “Dose-dependent effect”.

The values above are taken from ChEMBL document CHEMBL1155553, “Design and synthesis of alpha-ketoamides as cathepsin S inhibitors with potential applications against tumor invasion and angiogenesis” (J Med Chem, 2010).
